Assay results from ChEMBL document CHEMBL2163229, “Identifying novel adenosine receptor ligands by simultaneous proteochemometric modeling of rat and human bioactivity data” (J Med Chem, 2012).

Legend:
[1] = molecular target: T1, Adenosine receptor A2b (Homo sapiens) (UniProt P29275); experiment: Displacement of [3H][…] from human adenosine A2B receptor expressed in CHO cells at 10 uM after 2 hrs by scintillation counting; format: cell-based
T1 sequence (whole entry): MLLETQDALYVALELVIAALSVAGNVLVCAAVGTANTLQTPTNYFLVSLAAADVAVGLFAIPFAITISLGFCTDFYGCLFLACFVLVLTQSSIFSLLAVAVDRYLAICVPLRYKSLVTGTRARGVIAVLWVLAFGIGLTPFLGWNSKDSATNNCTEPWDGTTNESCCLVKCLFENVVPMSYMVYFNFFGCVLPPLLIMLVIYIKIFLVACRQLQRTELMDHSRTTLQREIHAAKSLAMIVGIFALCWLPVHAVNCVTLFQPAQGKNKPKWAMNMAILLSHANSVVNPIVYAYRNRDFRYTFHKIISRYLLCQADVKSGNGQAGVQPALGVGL
Procedure, shortened: (§1)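 Stably transfected CHO membranes (15 μg protein) with 1.0 nM [3H]PSB603 final in 50 mM Tris·HCl pH 7.4, 1 U/mL ADA, 0.1% CHAPS, 2 h at 25 °C. Nonspecific binding with 100 μM NECA. GF/C filtration; washes in ice-cold Tris·HCl pH 7.4 plus 0.1% BSA. Ki by nonlinear regression using radioligand Ki of 0.41 nM.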

Adenosine receptor A2a [2] = molecular target: T2, Adenosine receptor A2a (Homo sapiens, UniProt P29274); experiment: Displacement of [3H]ZM241385 from human adenosine A2A receptor expressed in HEK 293 cells after 2 hrs by scintillation counting; format: cell-based, HEK293
Adenosine receptor A1 = molecular target: T3, Adenosine receptor A1 (Homo sapiens, UniProt P30542); experiment: Displacement of [3H]DPCPX from human adenosine A1 receptor expressed in CHO cells after 1 hr by scintillation counting; format: cell-based
T3 sequence (P30542 whole entry): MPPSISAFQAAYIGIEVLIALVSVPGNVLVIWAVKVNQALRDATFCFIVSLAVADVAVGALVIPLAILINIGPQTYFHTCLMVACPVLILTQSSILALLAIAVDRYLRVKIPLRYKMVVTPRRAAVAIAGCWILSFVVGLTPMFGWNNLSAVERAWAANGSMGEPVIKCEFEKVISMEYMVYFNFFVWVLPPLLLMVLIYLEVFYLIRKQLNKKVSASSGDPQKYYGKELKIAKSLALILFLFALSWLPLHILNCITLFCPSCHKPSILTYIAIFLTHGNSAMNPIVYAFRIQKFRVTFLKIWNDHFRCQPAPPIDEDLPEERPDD

[3] = molecular target: T4, Adenosine receptor A3 (Homo sapiens) (UniProt P0DMS8); experiment: Displacement of [3H]PSB11 from human adenosine A3 receptor expressed in HEK 293 cells at 10 uM after 1 hr by scintillation counting; format: cell-based; conditions: HEK293
T4 sequence (whole entry): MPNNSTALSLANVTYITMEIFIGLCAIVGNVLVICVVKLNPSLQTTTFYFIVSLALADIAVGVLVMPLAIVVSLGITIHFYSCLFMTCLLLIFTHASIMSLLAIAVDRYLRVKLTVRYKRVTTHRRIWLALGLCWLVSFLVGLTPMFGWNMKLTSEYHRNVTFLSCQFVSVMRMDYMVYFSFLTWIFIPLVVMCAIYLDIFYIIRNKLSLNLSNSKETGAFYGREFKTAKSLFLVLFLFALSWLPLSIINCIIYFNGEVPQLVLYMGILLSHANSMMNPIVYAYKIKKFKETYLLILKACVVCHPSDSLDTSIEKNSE

[4] = molecular target: T5, Adenosine receptor A1 (Homo sapiens) (UniProt P30542); experiment: Displacement of [3H]DPCPX from human adenosine A1 receptor expressed in CHO cells at 10 uM after 1 hr by scintillation counting; format: cell-based
T5 sequence (whole entry): T3 sequence (P30542 whole entry)

Adenosine receptor A2b = molecular target: T6, Adenosine receptor A2b (Homo sapiens, UniProt P29275); experiment: Displacement of [3H][…] from human adenosine A2B receptor expressed in CHO cells after 2 hrs by scintillation counting; format: cell-based; procedure, shortened: as §1
T6 sequence (P29275 whole entry): T1 sequence (whole entry)

Adenosine receptor A3 = molecular target: T7, Adenosine receptor A3 (Homo sapiens, UniProt P0DMS8); experiment: Displacement of [3H]PSB11 from human adenosine A3 receptor expressed in HEK 293 cells after 1 hr by scintillation counting; format: cell-based, HEK293
T7 sequence (P0DMS8 whole entry): T4 sequence (whole entry)

Adenosine receptor A2a [5] = molecular target: T2, Adenosine receptor A2a; experiment: Displacement of [3H]ZM241385 from human adenosine A2A receptor expressed in HEK 293 cells at 10 uM after 2 hrs by scintillation counting; format: cell-based; conditions: HEK293

T2 sequence (P29274 whole entry): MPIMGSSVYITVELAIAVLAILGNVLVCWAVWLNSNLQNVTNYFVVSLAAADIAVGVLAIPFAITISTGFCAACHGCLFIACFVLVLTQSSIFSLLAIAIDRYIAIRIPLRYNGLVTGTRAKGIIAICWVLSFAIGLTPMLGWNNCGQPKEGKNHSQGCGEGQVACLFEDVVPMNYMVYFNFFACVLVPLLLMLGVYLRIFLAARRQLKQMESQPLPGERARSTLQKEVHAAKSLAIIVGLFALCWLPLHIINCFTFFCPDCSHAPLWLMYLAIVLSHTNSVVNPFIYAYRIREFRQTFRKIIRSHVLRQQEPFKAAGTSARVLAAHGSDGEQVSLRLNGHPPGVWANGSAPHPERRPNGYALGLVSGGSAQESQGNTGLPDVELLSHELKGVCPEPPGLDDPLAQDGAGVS

inhibition [1] | Ki (Adenosine receptor A2a [2]) | Ki (Adenosine receptor A1) | inhibition [3] | inhibition [4] | Ki (Adenosine receptor A2b) | Ki (Adenosine receptor A3) | inhibition (Adenosine receptor A2a [5]) | SMILES
32% | 31000 nM | 510 nM | 21% |  |  |  |  | COc1nc(N)c(C#N)c(-c2ccc3c(c2)OCO3)c1C#N
-5% | 1600 nM |  | 33% | 35% |  |  |  | COCc1cc(C)nc2sc(-c3nc(N)nc(N(C)C)n3)c(N)c12
 | 43 nM | 7.2 nM |  |  | 220 nM | 440 nM |  | Nc1nc(-c2ccccc2)nc(-c2ccccc2O)n1
-8% | 5100 nM |  | 3% | 44% |  |  |  | O=C(Cc1ccccc1)Nc1nn2c(-c3ccco3)nnc2s1
 | 300 nM | 900 nM | 13% |  |  |  |  | N#Cc1cnc(N)nc1-c1ccccc1
14% |  | 3200 nM | -3% |  |  |  | 42% | C=CCn1c(=O)[nH]c2nc3cc(NC(C)=O)ccc3nc2c1=O
